High-throughput results (PubChem)
Cardio protect – protects H9c2 cardiomyocytes from peroxide injury; 0.63% of 360,000 active; AID 588492; protection from H2O2 cell death, % at 20 µM; H2O2 injury protection, ATPLite, 2 h;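 active = compounds giving at least 50% protection of heart cells from peroxide-induced death in the single-dose screen, raw or plate-pattern-corrected value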;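 note: 0% = DMSO wells with peroxide and 100% = DMSO wells without peroxide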
CHOP UPR activ – apoptotic UPR (CHOP) activation; CHO-CHOP luciferase reporter, luminescence; percent of tunicamycin response over DMSO baseline; activation, % at 10 µM; 0.34% of 330,000 active;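 active = at 10 µM dose, activation of 40% or more, normalized to positive control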;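 note: 100% = tunicamycin at 10 µg/mL and 0% = DMSO alone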
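System: CHO-CHOP luciferase reporter cell line; amount: 500 cells/well; buffer or medium: F12 medium containing 10% fetal bovine serum; incubation: 6 h compound exposure at 37 °C after overnight seeding; measured by: luciferase luminescence after 10 min with Steady-Glo reagent; evaluation: % reporter activation, DMSO baseline versus tunicamycin full activation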
iPSC survival up – increases survival of single human iPS cells | hiPSC single-cell survival, ATPlite luminescence; 100% = ROCK inhibitor wells, 0% = DMSO | survival enhancement, % at 20 µM | 0.044% of 360,000 active | AID 602274; in the data active = survival enhancement above about 18%;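 note: cells exposed to compounds for 16 hours before the ATP read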
CHOP inh – blocks CHOP induction under ER stress; 3.8% of 220,000 active; CHO-K1 CHOP-promoter luciferase, tunicamycin-induced, 15-18 h; inhibition, % at 10 µM; AID 2732;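 active = compounds that reduced the stress-induced luciferase reporter signal by more than about 70% of percent inhibition, limit read from the data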;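 note: 0% = tunicamycin plus vehicle and 100% = wells without tunicamycin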
XBP1 UPR activ – activators of adaptive arm of unfolded protein response (XBP1) | 0.33% of 330,000 active | CHO-XBP1 luciferase reporter, IRE1-XBP1 UPR activation, luminescence; percent of tunicamycin response, DMSO as zero | activation, % at 20 µM | AID 463104;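 active = versus positive control, 20 µM dose yields 30% or more activation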;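 note: 100% = tunicamycin at 10 µg/mL and 0% = DMSO only wells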
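Material: IRE1-XBP1 luciferase reporter CHO line / Quantity: one thousand reporter cells per well / Buffer or medium: F12 with 10% serum / Compound: 20 µM single concentration, DMSO 1% / Times: 6 h treatment, 37 °C / Detection: Steady-Glo luciferase glow luminescence, 10 min after reagent addition / Benchmarks: tunicamycin high, DMSO low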
CHOP confirm – confirmation of CHOP induction inhibitors | shares compounds with CHOP inh | CHO-CHOP promoter luciferase reporter, tunicamycin-induced, luminescence | inhibition, % at 10 µM | 45% of 2,100 active | AID 504437;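 active = mean of three repeat readings of reporter signal inhibition above a set limit, cut at about 70% in these data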;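 note: 0% = tunicamycin plus vehicle and 100% = wells lacking tunicamycin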
The depositor's hits bear a star; x = no result shown. This excerpt belongs to a sample that is enriched for hits.

SMILES	Cardio protect	CHOP UPR activ	iPSC survival up	CHOP inh	XBP1 UPR activ	CHOP confirm
O=C(/C=C/NNC(=O)c1ccc(Cl)cc1)c1ccccc1	30	1	0	11	5	x
COCCNC(=O)C1CCCN(Cc2ccc(C#N)cc2)CC1 (stereo not given)	4	x	1	x	x	x
CN(C)CCNc1ncnc2c1ncn2[C@H]1CN(Cc2cccs2)C[C@@H](CO)O1	-2	x	3	x	x	x
O=c1nc(SCc2c(F)cccc2Cl)nc(-c2ccc(Cl)cc2)[nH]1	10	-1	1	101*	0	10
N#Cc1nccnc1S(=O)(=O)c1cccs1	x	-9	x	107*	-9	105*
CCOC(=O)/C(=C/c1ccc(OC(=O)c2ccccc2)cc1)C(C)=O	0	4	2	101*	18	-30
COC(=O)c1cc([N+](=O)[O-])c(-n2cncn2)c([N+](=O)[O-])c1	-19	x	2	110*	x	17
Cc1ccc(CN2C(=O)c3ccccc3C2c2nnnn2-c2c(C)cccc2C)cc1 (stereo not given)	x	x	-1	x	x	x
CC[C@@H](C)[C@H](CNC)NC[C@@H](Cc1cccc2ccccc12)NCCc1cccc(C(F)(F)F)c1	-13	34	-4	x	8	x
CN1CCN(C2=C(Cl)C(=O)C(c3cnc(N4CCCCC4)s3)=C(Cl)C2=O)CC1	-19	-1	-2	100*	-8	-18
Cc1ccc(-n2nc(C)c3c2OC(N)=C(C#N)C3c2ccccc2F)cc1 (stereo not given)	4	-4	4	96*	-10	5
CC(C)COc1ccc(C(=O)Nc2ccc(NC(=O)c3ccco3)c(Cl)c2)cc1	-14	-2	-3	101*	6	69
NC(=O)c1cc[n+](CC2=C(C(=O)O)N3C(=O)[C@@H](NC(=O)[C@@H](c4ccccc4)S(=O)(=O)[O-])[C@H]3SC2)cc1	x	x	x	-26	x	x
COc1cc2cc(CN(Cc3nnnn3Cc3ccco3)C3CCCCC3)c(=O)[nH]c2cc1OC	43	-2	11	15	-2	x
COC(=O)c1cn[nH]c1NC(=S)Nc1ccc(Cl)c(Cl)c1	-11	3	-2	97*	-2	24
CCCCOP(=O)(OCCCC)C1(NS(=O)(=O)c2ccccc2)C=CC(=O)c2ccccc21 (stereo not given)	-12	1	-2	96*	-1	63
Cc1ccc2c(C)nc(Nc3nc(CSc4nc5ccccc5[nH]4)cc(=O)[nH]3)nc2c1	69*	-4	2	104*	1	106*
O=C(CC(NC(=O)c1ccccc1)c1ccccc1)NCc1ccccc1 (stereo not given)	9	-1	-1	x	-2	x
O=C(Nc1ccccc1C(F)(F)F)c1cc(-c2cccc(O)c2)on1	-2	2	0	97*	-1	-9
S=c1[nH]nc(Cc2cccs2)n1-c1ccccc1	6	0	2	-13	-1	x
O=C1C=CC(=O)N1c1ccc2c(c1)C(NC(=O)C(F)(F)F)c1ccccc1-2 (stereo not given)	-11	x	-5	x	x	x
O=C(CC1S/C(=N/N=C/c2cccs2)NC1=O)Nc1ccc(Cl)c(Cl)c1 (stereo not given)	-8	3	-1	104*	0	57
COc1ccc(Br)cc1CN(C)C(=O)c1ccccc1SCC(=O)N1CCCC1	2	x	0	x	x	x
CCC(=O)N1CCC1(C)C(=O)Nc1cccc2c1CCCC2 (stereo not given)	4	x	6	x	x	x
Nc1ccc(CSc2ccc(Cl)cc2)c(Cl)c1	-8	x	5	x	x	x
SMILES	Cardio protect	CHOP UPR activ	iPSC survival up	CHOP inh	XBP1 UPR activ	CHOP confirm
O=[N+]([O-])c1cc(-n2cnnn2)ccc1N1CCC(Cc2ccccc2)CC1	-19	0	-1	104*	1	39
O=c1[nH]c(NNC(=S)NC2CCCCC2)nc2c1C1(CCCC1)Cc1ccccc1-2	-3	2	0	103*	-1	110*
CCSc1nnc(NC(=O)C2CC2c2ccccc2)s1 (stereo not given)	-3	3	-2	102*	-1	-64
Cc1cccc(CS(=O)(=O)Cc2ccc(C(=O)NC(C)c3ccccc3)o2)c1 (stereo not given)	0	1	0	x	-1	x
CCC/C=C/c1ccc(CN2C(CC(C)C)C(=O)N(Cc3cn(CCOCOC)nn3)CCS2(=O)=O)cc1 (stereo not given)	-6	x	-1	x	x	x
CC(C)(C)c1ccc(C(=O)N2CCC2(C)C(=O)NCC(F)(F)F)cc1 (stereo not given)	-2	x	-1	x	x	x
O=C(CSc1ccc2nnc(-c3cccc(F)c3)n2n1)N1CCCc2ccccc21	31	0	-2	105*	1	33
COc1ccc(NC(=O)c2cc(-c3cc(C)cc(F)c3)n[nH]2)cc1OC	9	x	-1	x	x	x
Nc1[nH]c(C(=O)c2ccccc2)c(-c2ccc(Cl)cc2)c1C(=O)NCc1ccccc1	x	x	2	x	x	x
COc1ccc(/C=C2/SC(=O)N(CC(=O)NCCC(C)C)C2=O)cc1OC	-3	1	1	100*	3	-34
COC(=O)CN1C(=O)N/C(=C/c2cc3c(cc2OC)OCO3)C1=O	1	-1	0	12	0	x
CCCC(=O)N1CCC1(C)C(=O)Nc1ccc(-n2cccc2)cc1 (stereo not given)	12	x	1	x	x	x
CCCc1nc(NCc2ccco2)c(C#N)c2c1COC(C)(C)C2	-11	2	4	104*	2	13
O=C(CSc1nnc(CNC(=O)c2cccs2)o1)Nc1ccc(Br)cc1	-3	-2	0	x	-6	x
CCCCOC(=O)c1nc(Cl)c(Cl)c(N)c1Cl	-4	4	1	6	0	x
CC(C)(C)N(Cc1ccccc1)C(=O)CSc1nc2ccccc2c(=O)[nH]1	31	1	1	54	0	x
CCOc1ccc(/C=N/N(C)c2ccccc2)cc1OC	-17	2	6	100*	3	3
O=C1N(c2ccccc2)C[C@@H]2C[C@@H](c3cccs3)N3CCC[C@@]123	-4	0	-1	98*	-4	91*
CN(C)S(=O)(=O)c1ccc(Cl)c(C(=O)Nc2ccc(S(=O)(=O)N3CCOCC3)cc2)c1	-4	0	0	x	4	x
CC1=NNC(=O)/C1=C\c1cn(-c2ccccc2)nc1-c1ccc(F)cc1	-21	x	1	106*	x	119*
CCOC(=O)/C(=C\c1ccc(OC(F)F)cc1)C1=Nn2c(nnc2-c2ccc(Cl)cc2)SC1	-20	x	-3	107*	x	120*
CCCCCCn1c(=O)n2n(c1=O)[C@@H]1CN(S(=O)(=O)c3ccc(C)cc3)C[C@]1(O)[C@@H](OC(=O)Nc1cccs1)C2	-13	x	2	x	x	x
COc1ccc(NC(=S)NC(NC(=O)/C=C/c2ccccc2)C(Cl)(Cl)Cl)cc1 (stereo not given)	-6	17	-2	107*	17	122*
C=CCOC(=O)C1=C(C)NC(C)=C(C(=O)OCC=C)C1/C=C/c1ccccc1	-4	0	-1	100*	-1	105*
Nc1nc(/C=C/c2cccnc2)nc(-c2ccccc2O)n1	37	-1	-1	0	-1	x
